Published values of several laboratories.
FLT3 F691L/ITD: Receptor-type tyrosine-protein kinase FLT3 (FLT3, Homo sapiens, UniProt P36888, F691L/ITD)
FLT3 D835Y: Receptor-type tyrosine-protein kinase FLT3 (FLT3, Homo sapiens, UniProt P36888, D835Y)
FLT3: Receptor-type tyrosine-protein kinase FLT3 (FLT3, Homo sapiens, UniProt P36888)
FLT3 K663Q: Receptor-type tyrosine-protein kinase FLT3 (FLT3, Homo sapiens, UniProt P36888, K663Q)
FLT3 autoinhibited: Receptor-type tyrosine-protein kinase FLT3, autoinhibited (FLT3, Homo sapiens, UniProt P36888)
FLT3 N841I: Receptor-type tyrosine-protein kinase FLT3 (FLT3, Homo sapiens, UniProt P36888, N841I)
FLT3 D835H: Receptor-type tyrosine-protein kinase FLT3 (FLT3, Homo sapiens, UniProt P36888, D835H)
FLT3 D835V/ITD: Receptor-type tyrosine-protein kinase FLT3 (FLT3, Homo sapiens, UniProt P36888, D835V/ITD)

| Structure (SMILES) | target | assay | conditions | quantity | result |
| --- | --- | --- | --- | --- | --- |
| O=C(NCCCN1CCOCC1)c1ccc(Nc2ncc(Cl)c(-c3ccc(Cl)s3)n2)cc1 | FLT3 F691L/ITD | binding, competition with immobilised ligand | 1 µM | remaining binding | 5.1% |
| Cc1cc(NC(=O)c2cccc3cc(-c4cccc5[nH]nc(N)c45)ccc23)ccc1F | FLT3 D835Y | enzyme activity, inhibitor | 0.1 µM | activity vs control | 98% |
| CCN(CC)CCNC(=O)c1c(C)[nH]c(/C=C2\C(=O)Nc3ccc(F)cc32)c1C | FLT3 | cell-free assay | 0.5 µM | remaining signal | 2.71% |
| CCN(CC)CCNC(=O)c1c(C)[nH]c(/C=C2\C(=O)Nc3ccc(F)cc32)c1C | FLT3 | enzyme activity, inhibitor | 1 µM | remaining activity | 1% |
| CC(C)(C)c1nc2c(s1)c1nc(N)ncc1c1ccc(NS(=O)(=O)c3c(F)cccc3F)c(F)c12 | FLT3 | enzyme activity, inhibitor, radiometric | 1 µM | remaining activity | 104% |
| CN(C)C1CCN(CC#Cc2nn(C3CCCC3)c3nc(NCc4ccccc4)ncc23)C1 (stereo not shown) | FLT3 | enzyme activity, inhibitor, FRET | 10 µM | inhibition | 59% |
| Cc1ccc(Nc2nccc(N(C)c3ccc4c(C)n(C)nc4c3)n2)cc1S(N)(=O)=O | FLT3 | enzyme activity, inhibitor | 0.5 µM | remaining activity | 40.7% |
| Cc1cnc(Nc2ccc(C(=O)N3CCC(N4CCCC4)CC3)cc2)nc1-c1cc2ccccc2s1 | FLT3 K663Q | binding, competition with immobilised ligand | 1 µM | remaining binding | 2.2% |
| N[C@H]1CCN(c2nccc(-c3cnn4ncccc34)n2)C1 | FLT3 autoinhibited | binding | 1 µM | remaining binding | 99% |
| C[C@H](c1ccc(F)cc1)N(Cc1cccc(C(=O)O)c1)C(=O)c1cnc2ccccc2c1 | Receptor-type tyrosine-protein kinase FLT3 (FLT3, Homo sapiens, UniProt P36888, ITD) | cell-free assay, competition with immobilised ligand | 1 µM | remaining binding | 100% |
| COc1ccc(COc2ccc(Cc3cnc(N)nc3N)cc2OC)cc1 | FLT3 | cell-free assay | 0.5 µM | remaining signal | 103% |
| O=C(c1ccc(Nc2ncc(Cl)c(-c3cc4ccccc4s3)n2)cc1)N1CCC(N2CCCC2)CC1 | FLT3 | binding, competition with immobilised ligand | 1 µM | remaining binding | 2.5% |
| Cc1cnn2ncc(-c3ccnc(N(C)C)n3)c2c1 | FLT3 autoinhibited | binding | 1 µM | remaining binding | 84% |
| CCCOc1ccc([C@H]2[C@H](C(=O)O)[C@@H](c3ccc4c(c3)OCO4)CN2CC(=O)Nc2c(CC)cccc2CC)cc1 | FLT3 N841I | cell-free assay, competition with immobilised ligand | 1 µM | remaining binding | 93% |
| O=C(NCCCN1CCOCC1)c1ccc(Nc2nccc(-c3cc4ccccc4s3)n2)cc1 | FLT3 autoinhibited | binding, competition with immobilised ligand | 1 µM | remaining binding | 67% |
| CCCCN(CCCC)C(=O)CN1C[C@@H](c2cc(OC)c3c(c2)OCO3)[C@H](C(=O)O)[C@H]1CC(C)(C)CCC | FLT3 autoinhibited | cell-free assay, competition with immobilised ligand | 1 µM | remaining binding | 97.4% |
| CC1CCCN1c1nccc(-c2cnn3ncccc23)n1 (stereo not shown) | Receptor-type tyrosine-protein kinase FLT3 (FLT3, Homo sapiens, UniProt P36888, D835V) | binding | 1 µM | remaining binding | 79% |
| O=C(Nc1cccnn1)N1CCC(=Cc2cccc(Oc3ccc(C(F)(F)F)cn3)c2)CC1 | FLT3 D835Y | cell-free assay, competition with immobilised ligand | 1 µM | remaining binding | 100% |
| CN(C)c1ncc(F)c(-c2cnn3ncccc23)n1 | FLT3 D835H | binding | 1 µM | remaining binding | 86% |

| Structure (SMILES) | target | assay | conditions | quantity | result |
| --- | --- | --- | --- | --- | --- |
| Cc1ccc(C(=O)NCc2ccsc2)cc1C#Cc1cn(C(C)C)c2ncnc(N)c12 | FLT3 D835Y | enzyme activity, inhibitor | 1 µM | activity vs control | 118% |
| O=C(c1ccc(Nc2ncc(Cl)c(-c3ccc(Cl)s3)n2)cc1)N1CCC(N2CCCC2)CC1 | FLT3 D835Y | binding, competition with immobilised ligand | 1 µM | remaining binding | 1.1% |
| CCS(=O)(=O)c1cc2cc(C[C@@](O)(CC(C)(C)c3ccc(F)cc3C(N)=O)C(F)(F)F)[nH]c2cn1 | FLT3 D835V/ITD | cell-free assay, competition with immobilised ligand | 1 µM | remaining binding | 73% |
| CN(C)c1nccc(-c2cnc3ncccn23)n1 | FLT3 D835Y | binding | 1 µM | remaining binding | 78% |
| CNC(=O)c1cc(Oc2ccc(NC(=O)Nc3ccc(Cl)c(C(F)(F)F)c3)cc2)ccn1 | FLT3 | cell-free assay | 0.5 µM | remaining signal | 9.22% |
| C[C@@H]1CCN(c2nccc(-c3cnn4ncccc34)n2)C1 | FLT3 D835H | binding | 1 µM | remaining binding | 100% |
| Nc1ncnc2occ(-c3ccc(NC(=O)Nc4cc(C(F)(F)F)ccc4F)cc3)c12 | FLT3 F691L/ITD | cell-free assay, inhibitor | 20 µM | remaining signal | 6.5% |
| Cc1ccc(C(=O)Nc2ccc(CN3CCN(C)CC3)c(C(F)(F)F)c2)cc1C#Cc1cnc2cccnn12 | Receptor-type tyrosine-protein kinase FLT3 (FLT3, Homo sapiens, UniProt P36888, R834Q) | enzyme activity, inhibitor | 23.5 nM | remaining activity | 5% |
| O=C(Nc1cnn(-c2csc(C(=O)NC3COC3)c2)c1)Nc1ccccc1Cl | FLT3 | enzyme activity, inhibitor | 5 µM | remaining activity | 89.7% |
| CC(C)CC(=O)N1CCc2nc(-c3ccc(Br)cc3)nc(N(C)Cc3ccccc3)c2C1 | FLT3 D835Y | cell-free assay, competition with immobilised ligand | 0.1 µM | remaining binding | 100% |
| O=[N+]([O-])c1cccc2[nH]c(CNc3nc(N4CCOCC4)nc4c3ncn4-c3ccsc3)nc12 | FLT3 K663Q | binding, competition with immobilised ligand | 10 µM | binding vs control | 5.2% |
| O=C(c1ccc(Nc2nccc(-c3cc4ccccc4s3)n2)cc1)N1CCC(N2CCCC2)CC1 | FLT3 K663Q | binding, competition with immobilised ligand | 1 µM | remaining binding | 37% |
| O=C1NC(c2ccccn2)Sc2ccccc21 (stereo not shown) | FLT3 D835V/ITD | cell-free assay, competition with immobilised ligand | 1 µM | remaining binding | 83% |
| CCCOc1ccc(OC)c(F)c1C(=O)c1ccc(C(=O)N[C@@H]2CNC[C@H]2NC(=O)c2ccc3[nH]ncc3c2)cc1 | FLT3 D835Y | enzyme activity, inhibitor | 10 µM | remaining activity | 12% |
| CN(CCCC(F)(F)F)c1nccc(-c2cnn3ncccc23)n1 | FLT3 | binding | 1 µM | remaining binding | 63% |
| Oc1cccc(-c2nc(N3CCOCC3)c3oc4ncccc4c3n2)c1 | FLT3 | cell-free assay | 0.5 µM | remaining signal | 87.1% |
| CN(c1ccnc(CNc2nc(Nc3ccc4c(c3)CC(=O)N4)ncc2C(F)(F)F)n1)S(C)(=O)=O | FLT3 D835H | cell-free assay, competition with immobilised ligand | 1 µM | remaining binding | 15% |
| c1cnn2ncc(-c3ccnc(N4CCC45COC5)n3)c2c1 | FLT3 N841I | binding | 1 µM | remaining binding | 72% |
